The source made the active and inactive calls. The rule behind the calls is not given here.
How the values were obtained:
[1] = molecular target: Abl (Tyrosine-protein kinase ABL1) (Homo sapiens, UniProt P00519); test: Inhibition of human recombinant N terminal His6 tagged Abl (27 to end residue) assessed as residual activity at 5 uM using KKGEAIYAADFA-NH2 as a substrate in the presence of NP-40 incubated for 10 mins by scintillation counting analysis relative to control; conditions: probe KKGEAIYAADFA-NH2, read-out: Activity
Sequence of Abl (Tyrosine-protein kinase ABL1) (P00519 whole entry): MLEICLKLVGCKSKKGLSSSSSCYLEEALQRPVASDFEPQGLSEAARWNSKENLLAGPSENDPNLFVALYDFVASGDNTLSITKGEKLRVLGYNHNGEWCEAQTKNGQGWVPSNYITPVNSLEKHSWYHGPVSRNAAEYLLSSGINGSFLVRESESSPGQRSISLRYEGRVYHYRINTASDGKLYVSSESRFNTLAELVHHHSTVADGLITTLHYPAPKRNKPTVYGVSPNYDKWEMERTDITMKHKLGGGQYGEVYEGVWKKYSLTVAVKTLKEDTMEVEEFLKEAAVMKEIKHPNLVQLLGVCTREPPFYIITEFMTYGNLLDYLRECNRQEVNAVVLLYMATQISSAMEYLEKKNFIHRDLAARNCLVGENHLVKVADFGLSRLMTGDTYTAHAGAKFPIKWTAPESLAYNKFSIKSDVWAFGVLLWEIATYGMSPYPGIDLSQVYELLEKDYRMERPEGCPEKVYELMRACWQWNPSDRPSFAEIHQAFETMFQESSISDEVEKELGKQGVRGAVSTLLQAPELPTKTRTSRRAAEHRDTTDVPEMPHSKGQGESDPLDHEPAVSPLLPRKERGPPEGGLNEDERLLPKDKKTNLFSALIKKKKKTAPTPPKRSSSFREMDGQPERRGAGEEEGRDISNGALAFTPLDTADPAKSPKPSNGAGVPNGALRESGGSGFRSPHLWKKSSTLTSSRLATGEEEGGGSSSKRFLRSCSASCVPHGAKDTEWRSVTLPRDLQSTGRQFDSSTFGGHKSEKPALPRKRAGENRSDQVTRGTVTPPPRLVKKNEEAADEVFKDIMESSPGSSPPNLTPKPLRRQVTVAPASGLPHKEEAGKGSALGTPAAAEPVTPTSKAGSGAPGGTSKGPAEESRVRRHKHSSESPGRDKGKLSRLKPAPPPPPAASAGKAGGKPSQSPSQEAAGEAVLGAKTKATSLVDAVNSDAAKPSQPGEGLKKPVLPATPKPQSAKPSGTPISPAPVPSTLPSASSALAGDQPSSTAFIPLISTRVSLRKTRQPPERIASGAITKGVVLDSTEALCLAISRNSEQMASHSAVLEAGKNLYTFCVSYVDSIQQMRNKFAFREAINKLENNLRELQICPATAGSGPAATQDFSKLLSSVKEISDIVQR
Procedure, shortened: (§1)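 Compounds at fixed 5 μM; 10–50 ng kinase, substrate and NP-40/BSA per supplementary table, 10 μL at 30 °C for 10 min in low-binding tubes. Reactions spotted on filter, dried, scintillation counted. Mean ± SD of two independent experiments.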

CDK9/cyclin T1 = CDK9/cyclin T1 (Homo sapiens, UniProt P50750); test: Inhibition of human full length CDK9/ His-tagged cT1 assessed as residual activity at 5 uM using CDKtide as a substrate in the presence of BSA incubated for 10 mins by scintillation counting analysis relative to control; format: protein-complex assay; conditions: full length CDK9/His-tagged cyclin T1 complex, probe CDKtide, read-out: Activity; procedure, shortened: as §1
Sequence of CDK9/cyclin T1 (O60563 whole entry, the tested form may be a part): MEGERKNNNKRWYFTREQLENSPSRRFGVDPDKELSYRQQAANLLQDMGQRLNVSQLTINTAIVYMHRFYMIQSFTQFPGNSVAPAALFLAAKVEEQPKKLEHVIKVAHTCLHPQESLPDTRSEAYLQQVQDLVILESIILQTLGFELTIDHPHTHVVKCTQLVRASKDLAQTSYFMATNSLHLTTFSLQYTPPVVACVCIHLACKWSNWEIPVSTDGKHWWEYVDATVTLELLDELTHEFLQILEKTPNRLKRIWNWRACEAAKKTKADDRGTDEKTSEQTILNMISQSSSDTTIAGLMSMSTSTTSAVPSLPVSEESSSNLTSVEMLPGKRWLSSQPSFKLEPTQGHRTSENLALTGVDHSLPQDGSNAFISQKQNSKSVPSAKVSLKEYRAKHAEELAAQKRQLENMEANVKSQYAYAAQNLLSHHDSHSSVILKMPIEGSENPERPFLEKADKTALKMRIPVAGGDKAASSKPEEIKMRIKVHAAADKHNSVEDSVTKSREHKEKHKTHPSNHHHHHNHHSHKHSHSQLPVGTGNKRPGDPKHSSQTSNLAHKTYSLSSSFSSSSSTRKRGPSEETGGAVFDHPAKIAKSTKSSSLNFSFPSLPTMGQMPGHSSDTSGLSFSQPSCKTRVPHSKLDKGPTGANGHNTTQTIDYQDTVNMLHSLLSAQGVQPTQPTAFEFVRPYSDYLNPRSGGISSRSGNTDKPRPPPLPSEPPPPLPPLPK
Sequence of CDK9/cyclin T1 (P50750 whole entry, the tested form may be a part): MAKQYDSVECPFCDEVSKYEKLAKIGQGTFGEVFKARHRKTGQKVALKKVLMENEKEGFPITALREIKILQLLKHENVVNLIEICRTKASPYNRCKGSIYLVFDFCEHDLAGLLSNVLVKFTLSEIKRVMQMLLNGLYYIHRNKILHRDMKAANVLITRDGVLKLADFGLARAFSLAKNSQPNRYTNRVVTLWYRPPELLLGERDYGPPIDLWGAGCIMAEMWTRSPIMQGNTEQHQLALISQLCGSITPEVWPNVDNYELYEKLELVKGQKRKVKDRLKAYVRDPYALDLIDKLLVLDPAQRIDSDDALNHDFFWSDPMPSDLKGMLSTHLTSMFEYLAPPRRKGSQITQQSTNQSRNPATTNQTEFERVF

[2] = Inhibition of DENV NS5-MTase domain using GpppA2'OMe-RNA74 as a substrate incubated for 30 mins by filter binding assay; parameters: species or system dengue virus type 2; conditions: read-out: IC50
Procedure, shortened: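 MTase (1 μM) incubated with increasing inhibitor in 40 mM Tris-HCl pH 7.5, 5 mM DTT, 10 μM AdoMet ([3H]-labelled), 0.5 μM GpppA2′OMe-RNA74 substrate, 30 °C for 30 min; stopped in ice-cold 100 μM AdoHcy; DEAE filter binding, scintillation counting.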

[3] = Inhibition of full length ZIKV NS5-MTase domain using 7MeGpppAC4 as a substrate incubated for 30 mins by filter binding assay; parameters: species or system Zika virus
Huh-7 = test: (§2) Cytotoxicity against human Huh-7 cells assessed as reduction in cell viability by Celltiter-Glo luminescent cell viability assay; format: cell-based; conditions: huh-7
Procedure, shortened: (§3)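 Compound-exposed cells assessed by CellTiter-Glo luminescence versus DMSO control; CC50 from dose-response.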

dengue virus type 2 [4] = test: Antiviral activity against Dengue virus serotype 2 New Guinea C infected in pre-seeded Huh-7 cells assessed as inhibition of viral replication incubated for 72 hrs by immunodetection based secondary yield reduction assay; format: functional, organism-based
[5] = Selectivity index, ratio of CC50 for human Huh-7 cells to IC50 for Dengue virus serotype 2 New Guinea C infected in pre-seeded Huh-7 cells assessed as inhibition of viral replication incubated for 72 hrs by immunodetection based secondary yield reduction assay; format: toxicity, cell-based; conditions: read-out: Selectivity Index
Zika virus = test: Antiviral activity against Zika virus H/PF/2013 infected in pre-seeded Huh-7 cells assessed as inhibition of viral replication incubated for 72 hrs by immunodetection based secondary yield reduction assay; format: functional, organism-based; conditions: H/PF/2013, Huh-7, 72 h
[6] = Selectivity index, ratio of CC50 for human Huh-7 cells to IC50 for Zika virus H/PF/2013 infected in pre-seeded Huh-7 cells assessed as inhibition of viral replication incubated for 72 hrs by immunodetection based secondary yield reduction assay; format: toxicity, cell-based; conditions: read-out: Selectivity Index
West Nile virus [7] = test: Antiviral activity against West Nile virus lineage 1 (Italy/2009) infected in pre-seeded Huh-7 cells assessed as inhibition of viral replication incubated for 48 hrs by immunodetection based direct yield reduction assay; format: functional, organism-based
West Nile virus [8] = test: Antiviral activity against West Nile virus lineage 1 (Italy/2009) infected in pre-seeded Huh-7 cells assessed as inhibition of viral replication incubated for 48 hrs by immunodetection based plaque reduction assay; format: functional, organism-based; conditions: Huh-7, 48 h
[9] = Selectivity index, ratio of CC50 for human Huh-7 cells to IC50 for West Nile virus lineage 1 (Italy/2009) infected in pre-seeded Huh-7 cells assessed as inhibition of viral replication incubated for 48 hrs by immunodetection based direct yield reduction assay; format: toxicity, cell-based; conditions: read-out: Selectivity Index
Procedure, shortened: (§4)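 Direct yield reduction in Huh7 cells (7000/well), infected with 50 TCID₅₀ of DENV or ZIKV, or 25 TCID₅₀ of WNV. Adsorption 1 h at 37 °C, then virus removed and serial compound dilutions added. Incubated 72 h (DENV, ZIKV) or 48 h (WNV). Viral antigen immunodetected on the monolayer. IC₅₀ by non-linear regression, mean of three experiments. SI = CC₅₀ (Huh7, CellTiter-Glo luminescence)/IC₅₀.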

[10] = Selectivity index, ratio of CC50 for human Huh-7 cells to IC50 for West Nile virus lineage 1 (Italy/2009) infected in pre-seeded Huh-7 cells assessed as inhibition of viral replication incubated for 48 hrs by immunodetection based plaque reduction assay; format: toxicity, cell-based; conditions: read-out: Selectivity Index
[11] = as §2; format: cell-based; conditions: Huh-7 cells; procedure, shortened: as §3
dengue virus type 2 [12] = test: Antiviral activity against Dengue virus serotype 2 New Guinea C infected in pre-seeded Huh-7 cells assessed as inhibition of viral replication incubated for 72 hrs by immunodetection based direct yield reduction assay; format: functional, organism-based; conditions: Dengue virus, New Guinea C, Huh-7, 72 h; read-out: IC50
[13] = Selectivity index, ratio of CC50 for human Huh-7 cells to IC50 for Dengue virus serotype 2 New Guinea C infected in pre-seeded Huh-7 cells assessed as inhibition of viral replication incubated for 72 hrs by immunodetection based direct yield reduction assay; format: toxicity, cell-based; conditions: read-out: Selectivity Index; procedure, shortened: as §4
[14] = Antioxidant activity assessed as inhibition of ABTS radical scavenging activity at 10 uM to 1 mM measured after 10 mins; format: functional
Procedure, shortened: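 ABTS radical solution diluted in ethanol (1:100) to A734 0.70; 3.0 mL mixed with 30 μL sample in DMSO at 10 μM–1 mM; A734 read after exactly 10 min; ascorbic acid reference; % scavenging = (A0−As)/A0×100.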

[15] = Inhibition of Dengue virus 2 […] RNA dependent RNA polymerase incubated for 10 mins by picogreen staining based fluorescent analysis (Rvb= 0.27+/-0.03 uM); parameters: species or system dengue virus type 2
[16] = Inhibition of full length Dengue virus 2 NS5 RNA dependent RNA polymerase incubated for 10 mins by picogreen staining based fluorescent analysis (Rvb= 0.32+/-0.05 uM); parameters: species or system dengue virus type 2
[17] = Inhibition of full length ZIKA virus NS5 RNA dependent RNA polymerase incubated for 10 mins by picogreen staining based fluorescent analysis (Rvb= 1+/-0.2 uM)
[18] = molecular target: Src (Proto-oncogene tyrosine-protein kinase Src) (Homo sapiens, UniProt P12931); test: Inhibition of human recombinant N terminal His6 tagged full length Src assessed as residual activity at 5 uM using KVEKIGEGTYGVVYK as a substrate in the presence of NP-40 incubated for 10 mins by scintillation counting analysis relative to control; conditions: probe KVEKIGEGTYGVVYK, read-out: Activity; procedure, shortened: as §1
Sequence of Src (Proto-oncogene tyrosine-protein kinase Src) (P12931 2-536 limits assumed): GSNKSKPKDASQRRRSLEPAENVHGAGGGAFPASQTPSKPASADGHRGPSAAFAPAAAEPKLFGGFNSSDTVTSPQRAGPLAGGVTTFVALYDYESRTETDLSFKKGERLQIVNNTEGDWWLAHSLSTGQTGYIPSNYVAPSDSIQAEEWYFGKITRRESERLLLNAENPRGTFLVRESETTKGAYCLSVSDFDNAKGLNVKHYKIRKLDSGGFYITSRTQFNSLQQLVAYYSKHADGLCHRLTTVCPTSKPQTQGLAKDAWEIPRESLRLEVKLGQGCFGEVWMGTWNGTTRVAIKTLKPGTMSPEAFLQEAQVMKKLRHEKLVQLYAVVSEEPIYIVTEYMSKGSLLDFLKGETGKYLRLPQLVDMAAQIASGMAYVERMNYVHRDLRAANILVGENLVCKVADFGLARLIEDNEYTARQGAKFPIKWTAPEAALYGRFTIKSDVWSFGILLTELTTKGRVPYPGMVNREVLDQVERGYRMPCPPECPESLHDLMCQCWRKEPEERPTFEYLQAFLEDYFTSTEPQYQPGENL

[19] = molecular target: Fyn (Tyrosine-protein kinase Fyn) (Homo sapiens, UniProt P06241); test: Inhibition of human recombinant N terminal His6 tagged full length Fyn assessed as residual activity at 5 uM using […] as a substrate in the presence of NP-40 incubated for 10 mins by scintillation counting analysis relative to control; conditions: probe […], read-out: Activity; procedure, shortened: as §1
Sequence of Fyn (Tyrosine-protein kinase Fyn) (P06241 whole entry, canonical isoform): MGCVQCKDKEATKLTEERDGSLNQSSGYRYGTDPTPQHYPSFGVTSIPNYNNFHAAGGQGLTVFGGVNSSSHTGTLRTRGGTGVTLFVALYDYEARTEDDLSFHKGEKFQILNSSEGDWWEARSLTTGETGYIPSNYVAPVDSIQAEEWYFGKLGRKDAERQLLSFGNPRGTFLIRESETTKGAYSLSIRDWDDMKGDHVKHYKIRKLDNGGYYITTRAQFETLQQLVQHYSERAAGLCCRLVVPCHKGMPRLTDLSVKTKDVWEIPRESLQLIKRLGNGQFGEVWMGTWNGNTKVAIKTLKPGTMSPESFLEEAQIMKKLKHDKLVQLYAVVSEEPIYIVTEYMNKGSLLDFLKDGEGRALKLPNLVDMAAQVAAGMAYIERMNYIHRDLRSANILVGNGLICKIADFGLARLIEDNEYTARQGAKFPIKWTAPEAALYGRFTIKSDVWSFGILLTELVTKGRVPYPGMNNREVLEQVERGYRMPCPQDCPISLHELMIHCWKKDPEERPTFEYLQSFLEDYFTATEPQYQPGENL

[20] = molecular target: PIK3CA (Phosphatidylinositol 4,5-bisphosphate 3-kinase catalytic subunit alpha isoform) (Homo sapiens, UniProt P42336); test: Inhibition of human full length PIK3CA assessed as residual activity at 5 uM using PI:PS (1:3) as a substrate incubated for 10 mins by scintillation counting analysis relative to control; conditions: full length PIK3CA enzyme, probe PI:PS (1:3), read-out: Activity
Sequence of PIK3CA (Phosphatidylinositol 4,5-bisphosphate 3-kinase catalytic subunit alpha isoform) (P42336 whole entry, canonical isoform): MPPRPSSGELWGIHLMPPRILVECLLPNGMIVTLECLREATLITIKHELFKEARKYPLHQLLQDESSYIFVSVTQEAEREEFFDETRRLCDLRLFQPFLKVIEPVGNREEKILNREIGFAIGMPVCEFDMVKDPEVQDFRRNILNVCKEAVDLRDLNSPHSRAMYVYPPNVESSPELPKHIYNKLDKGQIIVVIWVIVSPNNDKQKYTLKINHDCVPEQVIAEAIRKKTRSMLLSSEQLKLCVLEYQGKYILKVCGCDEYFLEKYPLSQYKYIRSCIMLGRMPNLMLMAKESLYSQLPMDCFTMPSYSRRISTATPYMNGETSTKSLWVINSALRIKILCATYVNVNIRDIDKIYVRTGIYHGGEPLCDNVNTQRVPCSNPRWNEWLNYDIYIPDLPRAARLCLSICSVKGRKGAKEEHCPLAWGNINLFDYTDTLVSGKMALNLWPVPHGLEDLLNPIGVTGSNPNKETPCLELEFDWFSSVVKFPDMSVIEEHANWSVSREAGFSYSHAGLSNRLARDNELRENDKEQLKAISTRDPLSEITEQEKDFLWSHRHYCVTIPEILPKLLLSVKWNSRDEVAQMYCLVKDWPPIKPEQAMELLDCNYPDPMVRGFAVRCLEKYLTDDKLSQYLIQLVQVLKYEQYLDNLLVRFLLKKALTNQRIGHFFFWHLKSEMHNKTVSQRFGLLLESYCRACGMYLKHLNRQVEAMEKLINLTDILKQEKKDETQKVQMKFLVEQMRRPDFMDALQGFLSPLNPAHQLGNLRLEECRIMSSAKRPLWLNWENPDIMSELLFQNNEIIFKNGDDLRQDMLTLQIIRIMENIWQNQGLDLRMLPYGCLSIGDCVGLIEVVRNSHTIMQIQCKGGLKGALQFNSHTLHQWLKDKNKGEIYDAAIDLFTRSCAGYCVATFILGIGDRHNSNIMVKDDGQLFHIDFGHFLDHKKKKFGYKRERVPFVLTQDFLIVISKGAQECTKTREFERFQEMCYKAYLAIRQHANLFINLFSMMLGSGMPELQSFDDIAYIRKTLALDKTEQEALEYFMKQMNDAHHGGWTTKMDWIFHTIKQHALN
Procedure, shortened: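 Radiometric kinase reaction with 10–50 ng enzyme and compound fixed at 5 μM, 10 μL at 30 °C for 10 min. Reactions spotted on filter and counted by scintillation. Residual activity is the mean ± SD of two independent experiments.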

[21] = Dengue virus, New Guinea C, Huh-7, 72 h, read-out: IC50
[22] = West Nile virus, lineage 1 (Italy/2009), Huh-7, 48 h, read-out: IC50

Row | Structure (SMILES) | CC50 (Huh-7) [µM] | IC50 (dengue virus type 2 [4]; [21]) [µM] | selectivity ratio at 72 h [5] | IC50 (Zika virus) [µM] | selectivity ratio at 72 h [6] | other results
1 | Oc1cccc(Nc2nc(NCCOc3ccccc3)nc3[nH]cnc23)c1 | – | – | – | – | – | activity at 10 min, 5 µM [1]: 65%; activity at 10 min, 5 µM (CDK9/cyclin T1): > 98%
2 | Nc1ncnc2c1ncn2[C@@H]1O[C@H](C[C@@H](N)CC[C@H](N)C(=O)O)[C@@H](O)[C@H]1O [SINEFUNGIN] | – | – | – | – | – | IC50 [2]: 0.63 µM; IC50 ([3]; read-out: IC50): 1.18 µM
3 | COc1cc(Nc2nc(NCCOc3ccccc3)nc3[nH]cnc23)cc(OC)c1OC | 7.5 | – | – | – | – | –
4 | Fc1cccc(Nc2nc(NCCOc3ccccc3)c3nc[nH]c3n2)c1 | 8 | – | – | – | – | –
5 | FC(F)(F)c1cccc(Nc2nc(NCCOc3ccccc3)c3nc[nH]c3n2)c1 | 6 | – | – | – | – | –
6 | OCCNc1nc(Nc2cccc(C(F)(F)F)c2)c2nc[nH]c2n1 | 50 | 4.5 | 11 | 10.6 | 5 | IC50 (West Nile virus [7]; [22]): 1.9 µM; IC50 (West Nile virus [8]): 1.5 µM; selectivity ratio at 48 h [9]: 26; selectivity ratio at 48 h [10]: 33
7 | CNc1nc(Nc2cccc(C(F)(F)F)c2)c2nc[nH]c2n1 | – | 3.5 | 57 | – | – | CC50 [11]: 200 µM; IC50 (dengue virus type 2 [12]): 4.9 µM; selectivity ratio at 72 h [13]: 41; IC50 (West Nile virus [7]; huh-7): Not Active
8 | OCCNc1nc(Nc2cccc(F)c2)c2nc[nH]c2n1 | 136 | 29.8 | 5 | 8.9 | 15 | –
9 | FC(F)(F)c1cc(NNc2nc(NCCOc3ccccc3)nc3[nH]cnc23)cc(C(F)(F)F)c1 | 5 | – | – | – | – | –
10 | O=C(O)c1cccc(Nc2nc(NCCOc3ccccc3)nc3[nH]cnc23)c1 | – | 28.2 | 7 | 29 | 7 | CC50 [11]: 200 µM
11 | Fc1cccc(/N=N/c2nc(NCCOc3ccccc3)nc3[nH]cnc23)c1 | 18.5 | 4 | 5 | 2.8 | 7 | IC50 (West Nile virus [7]; [22]): 0.6 µM; IC50 (West Nile virus [8]): 0.6 µM; selectivity ratio at 48 h [9]: 28; selectivity ratio at 48 h [10]: 30; Activity [14]: Active; IC50 [15]: > 100 µM; IC50 [16]: > 100 µM; IC50 [17]: > 100 µM; IC50 [2]: 226 µM; IC50 [3]: Not Active; activity at 10 min, 5 µM [18]: > 98%; activity at 10 min, 5 µM [1]: > 98%; activity at 10 min, 5 µM [19]: 89%; activity at 10 min, 5 µM [20]: 78%; activity at 10 min, 5 µM (CDK9/cyclin T1): > 98%
12 | FC(F)(F)c1ccc(NNc2nc(NCCOc3ccccc3)nc3[nH]cnc23)cc1 | 8 | – | – | – | – | –
13 | CNc1nc(Nc2cccc(C(=O)OC)c2)c2nc[nH]c2n1 | – | 18 | 11 | 8 | 25 | CC50 [11]: 200 µM
14 | COC(=O)c1cccc(Nc2nc(NCCOc3ccccc3)nc3[nH]cnc23)c1 | 100 | – | – | 8.2 | 12 | IC50 (dengue virus type 2 [4]; huh-7): Not Active
15 | COC(=O)c1cccc(Nc2nc(NCCO)nc3[nH]cnc23)c1 | – | 17.5 | 11 | 6.2 | 32 | CC50 [11]: 200 µM
16 | CNc1nc(Nc2cccc(C(=O)O)c2)c2nc[nH]c2n1 | – | – | – | 33.5 | 6 | CC50 [11]: 200 µM; IC50 (dengue virus type 2 [4]; huh-7): Not Active
17 | CNc1nc(Nc2cccc(F)c2)c2nc[nH]c2n1 | 84 | 9.3 | 9 | 14.7 | 6 | –
18 | FC(F)(F)c1cccc(NNc2nc(NCCOc3ccccc3)nc3[nH]cnc23)c1 | 7.5 | – | – | – | – | –
19 | FC(F)(F)c1cc(/N=N/c2nc(NCCOc3ccccc3)nc3[nH]cnc23)cc(C(F)(F)F)c1 | 7.5 | – | – | – | – | –
20 | Oc1ccc(Nc2nc(NCCOc3ccccc3)nc3[nH]cnc23)cc1O | – | – | – | 25 | 8 | CC50 [11]: 200 µM; IC50 (dengue virus type 2 [4]; huh-7): Not Active
21 | Fc1cc(F)cc(/N=N/c2nc(NCCOc3ccccc3)nc3[nH]cnc23)c1 | 12 | – | – | – | – | –
22 | FC(F)(F)c1ccc(/N=N/c2nc(NCCOc3ccccc3)nc3[nH]cnc23)cc1 | 8 | – | – | – | – | –
23 | Fc1cc(F)cc(NNc2nc(NCCOc3ccccc3)nc3[nH]cnc23)c1 | 8.5 | – | – | – | – | –

Reference: ChEMBL document CHEMBL4842338, “System-oriented optimization of multi-target 2,6-diaminopurine derivatives: Easily accessible broad-spectrum antivirals active against flaviviruses, influenza virus and SARS-CoV-2” (Eur J Med Chem, 2021)
